Data reported in ChEMBL document CHEMBL4414678, “Structure Determination, Functional Characterization, and Biosynthetic Implications of Nybomycin Metabolites from a Mining Reclamation Site-Associated Streptomyces” (J Nat Prod, 2019).
In brackets after ≈: the same amount, converted by molar mass. Activity calls are given as the source filed them. The calls are words filed in the database; no cut-off is given here. Starred links: 1 amine or outer side, 2 acyl side, 3 side chain; linkers in the order of their positions; H or OH if unused. Positions of bridges follow the written chain, without caps; N, C: chain ends. Non-standard residues stand in square brackets, D forms with d. Residues, ends and D or L forms follow the SMILES beside them. Chains are numbered I, II in the order given. Actinocin(1to9) = Cc1c2oc3c(C)ccc(C(=O)[*:2])c3nc-2c(C(=O)[*:1])c(N)c1=O; NMeV = CN[C@H](C(=O)O)C(C)C; Sar = CNCC(=O)O

Columns and labels:
Saccharomyces cerevisiae = assay: Antifungal activity against Saccharomyces cerevisiae ATCC 204508 after 16 to 48 hrs; assay type: functional
Procedure, shortened: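 MIC determined against the S. cerevisiae strain after 16–48 h incubation, in triplicate. DMSO vehicle was the negative control and amphotericin B the positive control.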

Salmonella enterica = assay: Antibacterial activity against Salmonella enterica ATCC 10708 after 16 to 48 hrs; assay type: functional
Procedure, shortened: (§1)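 MIC determined against each bacterial strain after 16–48 h incubation, in triplicate. DMSO vehicle was the negative control, and kanamycin and ampicillin were the positive controls.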

PC-3 [1] = assay: Antiproliferative activity against human PC3 cells assessed as reduction in cell viability after 72 hrs by alamar blue assay; assay type: functional, cell-based; conditions: PC-3, 72 h
Procedure, shortened: (§2)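 Cancer cell viability measured after 72 h exposure, in triplicate, and EC50/IC50 derived. DMSO served as the negative control. Positive controls were actinomycin D at 20 μM and H2O2 at 2 mM, each taken as 0% viable cells.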

Staphylococcus aureus = assay: Antibacterial activity against Staphylococcus aureus ATCC 6538 after 16 to 48 hrs; assay type: functional; procedure, shortened: as §1
Bacillus subtilis = assay: Antibacterial activity against Bacillus subtilis ATCC 6633 after 16 to 48 hrs; assay type: functional; procedure, shortened: as §1
Escherichia coli = assay: Antibacterial activity against Escherichia coli ATCC 12435 after 16 to 48 hrs; assay type: functional; procedure, shortened: as §1
A549 [2] = assay: Antiproliferative activity against human A549 cells assessed as reduction in cell viability after 72 hrs by alamar blue assay; assay type: functional, cell-based; conditions: A549, 72 h; procedure, shortened: as §2
Mycolicibacterium aurum = assay: Antibacterial activity against Mycobacterium aurum ATCC 23366 after 16 to 48 hrs; assay type: functional; procedure, shortened: as §1
Micrococcus luteus = assay: Antibacterial activity against Micrococcus luteus ATCC 15307 after 16 to 48 hrs; assay type: functional; procedure, shortened: as §1
[3] = molecular target: Eukaryotic translation initiation factor 4E-binding protein 1 (Homo sapiens) (UniProt Q13541); assay: Inhibition of 4E-BP1 phosphorylation in human HCT116 cells at 1 uM after 6 hrs by Western blot analysis; assay type: cell-based
Eukaryotic translation initiation factor 4E-binding protein 1 (Homo sapiens), sequence (Q13541 whole entry): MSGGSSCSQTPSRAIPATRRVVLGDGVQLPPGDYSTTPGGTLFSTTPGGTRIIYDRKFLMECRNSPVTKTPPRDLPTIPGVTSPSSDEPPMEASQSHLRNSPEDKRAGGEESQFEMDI
Procedure, shortened: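 HCT116 cells treated for 6 h with compound at 1 or 2 μM, or with DMSO as negative control. Lysates analysed by Western blot for phosphorylated 4E-BP1 alongside related proteins.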

Ambystoma mexicanum = assay: Toxicity in axolotl embryo at 1 uM after 7 days by tail regeneration assay; assay type: organism-based; conditions: in vivo, 168 h
Procedure, shortened: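 Axolotl embryos (Ambystoma Genetic Stock Center) had the tail amputated and were exposed to 1 μM compound. Regeneration, judged by a rounded tail tip, was scored at 7 days post-amputation. DMSO vehicle was the negative control and geldanamycin the positive control.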

PC-3 [4] = assay: Antiproliferative activity against human PC3 cells assessed as cell viability at 20 uM after 72 hrs by alamar blue assay relative to control; assay type: functional; conditions: PC-3, 72 h, read-out: Activity
A549 [5] = assay: Antiproliferative activity against human A549 cells assessed as cell viability at 20 uM after 72 hrs by alamar blue assay relative to control; assay type: functional; conditions: A549, 72 h, read-out: Activity

MIC (Saccharomyces cerevisiae) [µM]	MIC (Salmonella enterica) [µM]	EC50 (PC-3 [1]) [µM]	MIC (Staphylococcus aureus) [µM]	MIC (Bacillus subtilis) [µM]	MIC (Escherichia coli) [µM]	EC50 (A549 [2]) [µM]	MIC (Mycolicibacterium aurum) [µM]	MIC (Micrococcus luteus) [µM]	inhibition [3]	Compound	Activity (Ambystoma mexicanum)	viability at 20 µM (PC-3 [4]) [%]	viability at 20 µM (A549 [5]) [%]
2 (≈ 1.85 µg/mL)										C[C@@H]1[C@H](O)[C@@H](C)/C=C/C=C/C=C/C=C/C=C/C=C/C=C/[C@H](O[C@@H]2O[C@H](C)[C@@H](O)[C@H](N)[C@@H]2O)C[C@@H]2O[C@](O)(C[C@@H](O)C[C@@H](O)[C@H](O)CC[C@@H](O)C[C@@H](O)CC(=O)O[C@H]1C)C[C@H](O)[C@H]2C(=O)O [AMPHOTERICIN B]			
> 24	> 24	> 100	> 24	> 24	> 24	> 100	> 24	> 24		Cc1cc(=O)n2c3c(c4c(cc13)c(C(=O)O)cc(=O)n4C)OC2			
> 24	> 24	> 100	3 (≈ 1.61 µg/mL)	0.4 (≈ 0.215 µg/mL)	> 24	> 100	> 24	1.5 (≈ 0.805 µg/mL)		COC(=O)c1cc2cc(CCc3cc4c(o3)C(=O)c3c(O)c(OC)cc(OC)c3C4=O)c(O)c(O)c2c(=O)o1			
> 24	> 24	> 100	> 24	12 (≈ 3.58 µg/mL)	> 24	> 100	> 24	12 (≈ 3.58 µg/mL)		Cc1cc(=O)n2c3c(c4c(cc13)c(CO)cc(=O)n4C)OC2			
> 24	> 24	> 100	> 24	> 24	> 24	> 100	> 24	> 24		C/C=C/C=C/[C@H]1C[C@H](O)CCN1			
> 24	> 24	0.15	12 (≈ 3.41 µg/mL)	12 (≈ 3.41 µg/mL)	> 24	0.25	> 24	12 (≈ 3.41 µg/mL)	Active	Cc1cc(=O)[nH]c2c1C(=O)c1c(C)cc(=O)n(C)c1C2=O			
> 24	> 24	> 100	> 24	> 24	> 24	> 100	> 24	> 24		Cc1cc(=O)[nH]c2c(O)c3c(cc12)c(CO)cc(=O)n3C			
3 (≈ 1.57 µg/mL)	> 24	> 100	0.075 (≈ 0.0392 µg/mL)	0.02 (≈ 0.0104 µg/mL)	> 24	> 100	12 (≈ 6.27 µg/mL)	0.15 (≈ 0.0784 µg/mL)		COC(=O)c1cc2cc3c(c(O)c2c(=O)o1)O[C@]1(CC3)Cc2c(O)c3c(c(O)c2O1)C(=O)C(OC)=CC3=O	Non-Toxic		
	14 (≈ 6.78 µg/mL)		7.5 (≈ 3.63 µg/mL)	2 (≈ 0.969 µg/mL)	7.5 (≈ 3.63 µg/mL)			15 (≈ 7.27 µg/mL)		NC[C@H]1O[C@H](O[C@H]2[C@H](O)[C@@H](O[C@H]3O[C@H](CO)[C@@H](O)[C@H](N)[C@H]3O)[C@H](N)C[C@@H]2N)[C@H](O)[C@@H](O)[C@@H]1O [KANAMYCIN]			
							2 (≈ 1.65 µg/mL)			CO[C@H]1/C=C/O[C@@]2(C)Oc3c(C)c(O)c4c(O)c(c(/C=N/N5CCN(C)CC5)c(O)c4c3C2=O)NC(=O)/C(C)=C\C=C\[C@H](C)[C@H](O)[C@@H](C)[C@@H](O)[C@@H](C)[C@H](OC(C)=O)[C@@H]1C [RIFAMPIN]			
12 (≈ 6.44 µg/mL)	> 24	> 100	12 (≈ 6.44 µg/mL)	12 (≈ 6.44 µg/mL)	> 24	> 100	> 24	6 (≈ 3.22 µg/mL)		COC(=O)c1cc2cc3c(c(O)c2c(=O)o1)O[C@]1(CC3)CC2=C(O1)C(=O)c1c(O)c(OC)cc(OC)c1C2=O			
										Cc1c2oc3c(C)ccc(C(=O)N[C@@H]4C(=O)N[C@H](C(C)C)C(=O)N5CCC[C@H]5C(=O)N(C)CC(=O)N(C)[C@@H](C(C)C)C(=O)O[C@@H]4C)c3nc-2c(C(=O)N[C@@H]2C(=O)N[C@H](C(C)C)C(=O)N3CCC[C@H]3C(=O)N(C)CC(=O)N(C)[C@@H](C(C)C)C(=O)O[C@@H]2C)c(N)c1=O [DACTINOMYCIN] (I: T[dV]P[Sar][NMeV] / II: T[dV]P[Sar][NMeV]; ester I:1-I:C, II:1-II:C; linker I:N-II:N via Actinocin(1to9))		0	0
	25 (≈ 8.74 µg/mL)		12 (≈ 4.19 µg/mL)		25 (≈ 8.74 µg/mL)			25 (≈ 8.74 µg/mL)		CC1(C)S[C@@H]2[C@H](NC(=O)[C@H](N)c3ccccc3)C(=O)N2[C@H]1C(=O)O [AMPICILLIN]			
> 24	> 24	1.14	12 (≈ 3.41 µg/mL)	6 (≈ 1.71 µg/mL)	> 24	15.2	> 24	12 (≈ 3.41 µg/mL)		Cc1cc(=O)n(C)c2c(O)c3c(cc12)c(C)cc(=O)n3C			
